Assay outcomes: PubChem BioAssay, The Scripps Research Institute Molecular Screening Center
In the library only some 0.63% were active in any assay of this set; here they are far more common.
TRPML3 agonist = human mucolipin-3 channel agonism; HEK293 TRPML3-YFP, Fluo-8 calcium fluorescence; 100% = the carbachol control signal; activation, % at 3 µM; 220,000 tested, 0.29% active; AID 1448;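 active means activation above its plate's cutoff, the mean activation of the plate's test wells plus 3 SD, cut at about 12% in these data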;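 further: 0% = DMSO only wells and 100% = carbachol wells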
Target sequence (Q8TDD5 whole entry, looked up): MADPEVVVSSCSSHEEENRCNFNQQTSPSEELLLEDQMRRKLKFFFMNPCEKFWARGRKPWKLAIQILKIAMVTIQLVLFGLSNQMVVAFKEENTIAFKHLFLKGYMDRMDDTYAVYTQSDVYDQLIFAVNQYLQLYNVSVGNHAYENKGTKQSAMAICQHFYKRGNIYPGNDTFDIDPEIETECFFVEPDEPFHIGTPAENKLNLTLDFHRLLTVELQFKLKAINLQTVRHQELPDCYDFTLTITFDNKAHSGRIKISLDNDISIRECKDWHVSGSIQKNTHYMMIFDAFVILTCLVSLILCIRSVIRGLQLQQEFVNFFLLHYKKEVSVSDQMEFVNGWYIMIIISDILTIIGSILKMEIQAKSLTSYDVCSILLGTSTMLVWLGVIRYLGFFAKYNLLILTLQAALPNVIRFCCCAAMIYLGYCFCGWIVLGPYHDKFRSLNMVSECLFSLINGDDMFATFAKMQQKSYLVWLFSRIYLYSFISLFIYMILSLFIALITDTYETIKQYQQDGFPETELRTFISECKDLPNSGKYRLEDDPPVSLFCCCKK
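system = HEK293 cells stably carrying human TRPML3-YFP | doses = one concentration, 3 µM nominal, 0.3% DMSO | timing = dye loading 1 h 37 °C then 30 min ambient, 125 s read | detection = Fluo-8 calcium dye fluorescence, ex 470-495, em 515-575 nm | benchmarks = high control carbachol 87 µM, low control DMSO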
IDE act = activators of human insulin-degrading enzyme in cells; P14735; HEK cells, FAbeta-B cleavage, fluorescence polarization; 0% vehicle, 100% cell-free pure enzyme wells; activation, % at 5.96 µM; 340,000 tested, 0.073% active; AID 493087;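 active means activation above the mean of all tested compounds plus 3 SD, set per screening campaign, cut at about 17% in these data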
IDE cell inh = inhibitors of human insulin-degrading enzyme in cells | HEK cells, FAbetaB cleavage, fluorescence polarization | inhibition, % at 5.59 µM | 320,000 tested, 0.41% active | AID 434962;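 active means percent inhibition above the average of all tested compounds plus 3 SD, set per screening campaign, cut at about 16% in these data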;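 further: IDE supplied by intact live HEK cells; FP after avidin binding of uncleaved biotin substrate so inhibition keeps polarization high; 0% = DMSO wells and 100% = 60 µM reference IDE inhibitor Ii1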
TRPN1 ag = activates the zebrafish TRPN1 channel | HEK293 zebrafish TRPN1-YFP, Fluo-8 calcium fluorescence; 100% = response to 87 µM carbachol | activation, % at 3 µM | 220,000 tested, 0.18% active | AID 1424;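 active means activation above its plate's cutoff, the mean activation of test wells on that plate plus 3 SD, cut at about 19% in these data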;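 further: 0% = DMSO alone and 100% = 87 µM carbachol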
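System: zebrafish TRPN1-YFP in HEK293 cells / Dosing: 3 µM single point / Timing: dye loading 1 h at 37 °C, then 30 min room temperature / Signal: Fluo-8 calcium fluorescence, excitation 470-495 nm, emission 515-575 nm / Read-out basis: percent activation from peak over basal fluorescence ratio, control-normalized / Control set: high carbachol 87 µM, low DMSO alone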
IDE inh confirm = confirmation of human insulin-degrading enzyme inhibitors in cells; shares compounds with IDE cell inh; HEK cells, FAbetaB cleavage, fluorescence polarization; inhibition, % at 5.59 µM; 1,200 tested, 51% active;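 active means mean inhibition across triplicate wells above the cutoff set by the earlier primary insulin-degrading enzyme screen, cut at about 16% in these data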;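 further: 0% = DMSO wells and 100% = 60 µM reference IDE inhibitor Ii1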
HEK cytotox = kills HEK cells in IDE inhibitor counter-screen. 1,200 tested, 28% active. HEK293 cytotoxicity, ATP luminescence. inhibition, % at 5.59 µM. shares compounds with IDE cell inh; in the data active means inhibition above about 22%;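 further: 0% = vehicle wells and 100% = reference cytotoxic drug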
FP fluor counter = fluorescent artifact in IDE inhibitor FP assay; FP counterscreen for fluorescent artifacts, IDE probe project; shares compounds with IDE cell inh; 30 tested, under 10 active; IC50, µM; call rule not given here
Numbers without * were called inactive.

`Cc1nn(C)c(Sc2ccccc2N)c1[N+](=O)[O-]` gave TRPML3 agonist -1, IDE act -5, IDE cell inh 28*, TRPN1 ag 0, IDE inh confirm 4 and HEK cytotox 5.
`Oc1sc(C=Nc2ccc(F)cc2)c2ccccc12` gave TRPML3 agonist 1, IDE act -7, IDE cell inh 18*, TRPN1 ag 2, IDE inh confirm 34* and HEK cytotox 3.
`O=C(C1CC1)N1CCN(c2ccnc3cc(Cl)ccc23)CC1` gave TRPML3 agonist 0, IDE act -31, IDE cell inh 22*, TRPN1 ag -3, IDE inh confirm 16*, HEK cytotox 13 and FP fluor counter >55.
Screening CSc1nsc(SCC(=O)Nc2ccccc2C(=O)O)n1 returned IDE act -10, IDE cell inh 17*, IDE inh confirm 15 and HEK cytotox 12.
N=C1/C(=C\c2coc3ccccc3c2=O)C(=O)N=C2SC=CN12 was read as TRPML3 agonist 66*, IDE act -70, IDE cell inh 48*, TRPN1 ag 176*, IDE inh confirm 80* and HEK cytotox 9.
`ClC(Cl)(c1nnnn1-c1ccccc1)c1nnnn1-c1ccccc1` gave TRPML3 agonist 4, IDE act -26, IDE cell inh 60*, TRPN1 ag 3, IDE inh confirm 10 and HEK cytotox 121*.
`N#CC1=C(N)NC(=S)C(C(N)=O)C1c1ccc(Cl)cc1Cl` (configuration not stated) gave TRPML3 agonist 1, IDE act -26, IDE cell inh 5 and TRPN1 ag 2.
O=C(NCc1nc2ncc(Br)cc2[nH]1)c1ccccc1 was read as TRPML3 agonist 0, IDE act 1, IDE cell inh -1 and TRPN1 ag 1.
`C=CCN1C(=O)/C(=C/c2ccc(O)c(OC)c2)S/C1=N/c1nccs1` gave TRPML3 agonist 16*, IDE act -142, IDE cell inh 154*, TRPN1 ag 32*, IDE inh confirm 26* and HEK cytotox 16.
For CCN1CCc2nc3ccccc3c(C(=O)Nc3ccc(C#N)cc3)c2C1 the results were TRPML3 agonist 1, IDE act -3, IDE cell inh 4 and TRPN1 ag 0.
For Cc1cccc(-n2c(Cc3cc(=O)[nH]c(=O)[nH]3)nnc2SCC(=O)N2CCCCC2)c1 the results were TRPML3 agonist 0, IDE act 0, IDE cell inh -1 and TRPN1 ag 1.
O=C(O)c1ccc(N=C2c3ccccc3-c3ccccc32)cc1 was read as IDE act -5.
`Cc1ccc2[nH]c3c(NCc4ccco4)ncnc3c2c1` gave TRPML3 agonist 5, IDE act -54, IDE cell inh 65*, TRPN1 ag 8, IDE inh confirm 53* and HEK cytotox 53*.
`COc1ccc(OC)c(NC(=O)c2cc3c(Cl)nc4ccccc4c3s2)c1` gave TRPML3 agonist 1, IDE act 0, IDE cell inh 5 and TRPN1 ag 2.
For O=C1c2ccccc2C(=O)c2c1cccc2N1CCCC1 the results were TRPML3 agonist 0, IDE act 6, IDE cell inh 3 and TRPN1 ag -1.
Screening CC1=CC2=NC(=O)/C(=C/c3coc4ccc(Cl)cc4c3=O)C(=N)N2O1 returned TRPML3 agonist 16*, IDE act -87, IDE cell inh 62*, TRPN1 ag 53*, IDE inh confirm 97* and HEK cytotox 5.
For CC(Sc1nnc(-c2cccnc2)n1-c1ccccc1F)C(=O)N1CCCc2ccccc21 (configuration not stated) the results were TRPML3 agonist 0, IDE cell inh 22*, TRPN1 ag 0, IDE inh confirm 16*, HEK cytotox 8 and FP fluor counter >55.
CCOc1ccccc1NC(=O)CSc1nnc2ccc(-c3ccncc3)nn12 was read as TRPML3 agonist 0, IDE act -16, IDE cell inh 22*, TRPN1 ag 0, IDE inh confirm 9 and HEK cytotox 9.
Screening O=[N+]([O-])c1ccc(C2CCCC/C2=N/OCc2ccccc2F)c([N+](=O)[O-])c1 (configuration not stated) returned TRPML3 agonist 0, IDE act -5, IDE cell inh 0 and TRPN1 ag 0.
Screening CC(=O)N1CCc2cc(Br)cc(S(=O)(=O)CCC(=O)N3CCN(c4ccccn4)CC3)c21 returned TRPML3 agonist -2, IDE act 8, IDE cell inh 8 and TRPN1 ag -2.
